Test results reported in ChEMBL document CHEMBL1806397, “6-Aryl-3-pyrrolidinylpyridines as mGlu5 receptor negative allosteric modulators” (Bioorg Med Chem Lett, 2011).

What was measured:
Liver microsomes = experiment: Intrinsic clearance in human liver microsomes at 1 uM after 0.25 to 60 mins by LC-MS/MS analysis; assay type: ADME, Microsome
Summary of the method: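 Compound at 1 µM incubated at 37 °C with pooled human liver microsomes (0.5 mg/mL) in 0.1 M potassium phosphate pH 7.4 with an NADPH-regenerating system. Aliquots taken at 0.25, 5, 15, 30 and 60 min and quenched in acetonitrile. CLint calculated from T1/2, scaled by liver and microsomal protein factors.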

[1] = Dissociation constant, pKa of the compound; assay type: physicochemical
[2] = Drug level in Sprague-Dawley rat cerebrospinal fluid at 10 mg/kg, po after 1 hr; assay type: ADME, organism-based; parameters: dose 10 mg/kg, route oral; conditions: read-out: Drug uptake
[3] = Apparent permeability of the compound at pH 7.4 by PAMPA method; assay type: ADME
Summary of the method: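 Passive membrane permeability estimated by PAMPA; apparent permeability (P_APP) reported in cm/s.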

Plasma = experiment: Free drug level in Sprague-Dawley rat plasma at 10 mg/kg, po after 1 hr; assay type: ADME, organism-based; parameters: dose 10 mg/kg, route oral; conditions: in vivo
[4] = Ratio of drug level in brain to plasma in Sprague-Dawley rat at 10 mg/kg, po after 1 hr; assay type: ADME, organism-based; parameters: dose 10 mg/kg, route oral; conditions: read-out: BPR
[5] = Drug level in Sprague-Dawley rat plasma at 10 mg/kg, po after 1 hr; assay type: ADME, organism-based; parameters: dose 10 mg/kg, route oral
[6] = Drug level in Sprague-Dawley rat brain at 10 mg/kg, po after 1 hr; assay type: ADME, organism-based; parameters: dose 10 mg/kg, route oral; conditions: read-out: Drug uptake
[7] = Distribution coefficient, log D of the compound at pH 7.4; assay type: physicochemical; conditions: octanol/water

Compound	CL (Liver microsomes) [L/min]	pKa [1]	further results
Cc1cc(-c2cccc(Cl)c2)ncc1C1CCCN1C(=O)c1ccncn1 (stereo unspecified)	5.3	–	–
Cc1cc(-c2cccc(Cl)c2)ncc1C1CC(F)CN1C(=O)c1cncs1 (stereo unspecified)	7.1	–	–
Cc1cc(-c2cccc(Cl)c2)ncc1C1CCCN1C(=O)c1cnccn1 (stereo unspecified)	3.3	4.1	–
Cc1cc(C(=O)N2CCCC2c2ccc(-c3cccc(Cl)c3)nc2)no1 (stereo unspecified)	–	3.5	–
O=C(C1CCC1)N1CCCC1c1cnc(-c2cccc(Cl)c2)cc1O (stereo unspecified)	–	2.8	–
Cc1cc(-c2cccc(Cl)c2)ncc1[C@H]1CCCN1C(=O)c1nccs1	–	–	concentration at 1 h [2]: 0.003 µM; Papp [3]: 150 nm/s; Cp(f) (Plasma): 0.001 µM; Kp at 1 h [4]: 0.8; concentration at 1 h [5]: 0.162 µM; concentration at 1 h [6]: 0.133 µM; logD [7]: 4.3
Cc1cc(-c2cccc(Cl)c2)ncc1C1CCCN1C(=O)c1cncs1 (stereo unspecified)	35	4.2	–
O=C(c1cncs1)N1CCCC1c1ccc(-c2cccc(Cl)c2)nc1 (stereo unspecified)	1.6	3.6	–
Cc1cc(-c2cccc(Cl)c2)ncc1C1CC(O)CN1C(=O)c1nccs1 (stereo unspecified)	0.9	–	–
O=C(c1cnccn1)N1CCCC1c1ccc(-c2cccc(Cl)c2)nc1 (stereo unspecified)	3.3	3.4	–
O=C(c1cccs1)N1CCCC1c1ccc(-c2cccc(Cl)c2)nc1 (stereo unspecified)	3	3.6	–

Continued, in another order:

CL (Liver microsomes) [L/min]	pKa [1]	Compound	further results
2.6	–	Cc1cc(-c2cccc(Cl)c2)ncc1C1CC(F)CN1C(=O)c1cnccn1 (stereo unspecified)	–
38	4.2	Cc1cc(C(=O)N2CCCC2c2cnc(-c3cccc(Cl)c3)cc2C)no1 (stereo unspecified)	–
5.2	–	Cc1cc(-c2cccc(Cl)c2)ncc1C1CCCN1C(=O)c1nccs1 (racemic)	–
1.7	5	COc1cc(-c2cccc(Cl)c2)ncc1C1CCCN1C(=O)c1cncs1 (stereo unspecified)	–
3.8	–	O=C(c1nccs1)N1CCCC1c1ccc(-c2cccc(Cl)c2)nc1 (stereo unspecified)	–
1.6	–	Cc1cc(-c2cccc(Cl)c2)ncc1C1CC(O)CN1C(=O)c1cnccn1 (stereo unspecified)	–
5.3	–	Cc1cc(-c2cccc(Cl)c2)ncc1C1CCCN1C(=O)C1CCC1 (stereo unspecified)	–
